Assay results published in ChEMBL document CHEMBL4118021, “Studies of TAK1-centered polypharmacology with novel covalent TAK1 inhibitors” (Bioorg Med Chem, 2017).

Legend:
Assay type in all cases: cell-based
[1] = target: T1, Serine/threonine-protein kinase TAO3 (Homo sapiens) (UniProt Q9H2K8); test: Inhibition of TAO3 in human SKCO1 cells at 1 uM after 4 hrs using biotin labeled DIKAGNILLTEPGQVK probe by mass-spectrometric analysis relative to control
T1 sequence (whole entry): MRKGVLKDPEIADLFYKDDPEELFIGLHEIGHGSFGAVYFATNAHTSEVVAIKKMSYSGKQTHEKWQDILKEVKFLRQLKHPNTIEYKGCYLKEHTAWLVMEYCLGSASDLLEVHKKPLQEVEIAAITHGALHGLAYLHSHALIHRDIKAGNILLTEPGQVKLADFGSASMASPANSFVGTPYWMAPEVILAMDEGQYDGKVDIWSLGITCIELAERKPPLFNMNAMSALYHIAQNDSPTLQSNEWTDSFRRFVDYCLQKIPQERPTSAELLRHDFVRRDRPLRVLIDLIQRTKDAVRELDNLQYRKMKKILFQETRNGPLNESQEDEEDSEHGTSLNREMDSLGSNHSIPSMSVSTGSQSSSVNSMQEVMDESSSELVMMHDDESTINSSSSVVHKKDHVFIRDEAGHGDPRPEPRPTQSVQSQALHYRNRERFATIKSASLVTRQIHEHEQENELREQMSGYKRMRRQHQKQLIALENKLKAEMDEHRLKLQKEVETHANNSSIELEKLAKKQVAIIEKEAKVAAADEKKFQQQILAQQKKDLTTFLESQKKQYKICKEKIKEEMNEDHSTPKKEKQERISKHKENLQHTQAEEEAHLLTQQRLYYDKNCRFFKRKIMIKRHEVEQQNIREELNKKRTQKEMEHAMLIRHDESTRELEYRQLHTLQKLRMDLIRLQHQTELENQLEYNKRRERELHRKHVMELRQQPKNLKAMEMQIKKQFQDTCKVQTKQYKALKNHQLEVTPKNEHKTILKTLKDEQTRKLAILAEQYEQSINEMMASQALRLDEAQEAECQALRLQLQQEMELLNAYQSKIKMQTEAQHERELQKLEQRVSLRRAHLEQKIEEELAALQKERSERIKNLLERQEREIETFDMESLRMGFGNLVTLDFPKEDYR
Procedure, shortened: (§1)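 Live SK-CO-1 cells exposed to compound at 1 μM or DMSO for 4 h (KiNativ). Lysates then labeled with lysine-reactive ATP/ADP-biotin probe, and probe-labeled kinase peptides quantified by mass spectrometry. Percent inhibition of probe-dependent recovery calculated relative to DMSO-treated cells.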

[2] = target: Epidermal growth factor receptor (Homo sapiens) (UniProt P00533); test: Inhibition of EGFR in human SKCO1 cells at 1 uM after 4 hrs using biotin labeled LLGAEEKEYHAEGGKVPIK probe by mass-spectrometric analysis relative to control
Chain of Epidermal growth factor receptor (Homo sapiens) (P00533 whole entry): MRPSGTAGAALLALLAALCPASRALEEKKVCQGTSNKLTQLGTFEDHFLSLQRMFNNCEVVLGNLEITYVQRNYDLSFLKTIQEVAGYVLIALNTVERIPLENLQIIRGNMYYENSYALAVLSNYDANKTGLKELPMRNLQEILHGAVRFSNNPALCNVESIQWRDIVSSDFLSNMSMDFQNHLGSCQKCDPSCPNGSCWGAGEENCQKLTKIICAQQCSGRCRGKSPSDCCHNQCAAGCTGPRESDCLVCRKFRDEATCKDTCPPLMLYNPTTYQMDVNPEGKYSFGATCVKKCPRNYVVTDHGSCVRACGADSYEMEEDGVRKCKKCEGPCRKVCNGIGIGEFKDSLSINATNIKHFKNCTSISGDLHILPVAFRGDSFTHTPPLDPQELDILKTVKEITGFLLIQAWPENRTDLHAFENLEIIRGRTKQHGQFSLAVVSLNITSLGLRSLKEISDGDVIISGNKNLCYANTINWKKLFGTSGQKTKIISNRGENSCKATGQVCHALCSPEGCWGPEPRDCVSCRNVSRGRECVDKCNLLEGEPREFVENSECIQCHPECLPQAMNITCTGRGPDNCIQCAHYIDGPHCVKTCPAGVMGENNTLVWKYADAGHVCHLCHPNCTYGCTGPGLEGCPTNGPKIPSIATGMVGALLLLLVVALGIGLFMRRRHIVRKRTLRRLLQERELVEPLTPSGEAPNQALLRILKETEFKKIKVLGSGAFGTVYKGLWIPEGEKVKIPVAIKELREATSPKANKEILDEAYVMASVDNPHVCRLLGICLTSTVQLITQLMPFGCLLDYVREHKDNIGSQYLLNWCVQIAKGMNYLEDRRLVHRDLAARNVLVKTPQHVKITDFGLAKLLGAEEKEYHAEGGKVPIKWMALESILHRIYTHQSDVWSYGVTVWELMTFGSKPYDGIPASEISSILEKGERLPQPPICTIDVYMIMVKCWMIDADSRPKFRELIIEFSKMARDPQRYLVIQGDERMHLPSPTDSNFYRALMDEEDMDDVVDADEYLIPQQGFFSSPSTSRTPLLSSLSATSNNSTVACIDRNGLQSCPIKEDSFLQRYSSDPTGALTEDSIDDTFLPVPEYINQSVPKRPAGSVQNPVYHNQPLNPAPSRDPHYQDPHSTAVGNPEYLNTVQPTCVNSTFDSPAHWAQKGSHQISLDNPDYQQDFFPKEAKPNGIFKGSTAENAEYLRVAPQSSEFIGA

[3] = target: T2, Serine/threonine-protein kinase tousled-like 1 (Homo sapiens) (UniProt Q9UKI8); test: Inhibition of TLK1 in human SKCO1 cells at 1 uM after 4 hrs using biotin labeled YLNEIKPPIIHYDLKPGNILLVDGTACEIK probe by mass-spectrometric analysis relative to control; procedure, shortened: as §1
T2 sequence (whole entry): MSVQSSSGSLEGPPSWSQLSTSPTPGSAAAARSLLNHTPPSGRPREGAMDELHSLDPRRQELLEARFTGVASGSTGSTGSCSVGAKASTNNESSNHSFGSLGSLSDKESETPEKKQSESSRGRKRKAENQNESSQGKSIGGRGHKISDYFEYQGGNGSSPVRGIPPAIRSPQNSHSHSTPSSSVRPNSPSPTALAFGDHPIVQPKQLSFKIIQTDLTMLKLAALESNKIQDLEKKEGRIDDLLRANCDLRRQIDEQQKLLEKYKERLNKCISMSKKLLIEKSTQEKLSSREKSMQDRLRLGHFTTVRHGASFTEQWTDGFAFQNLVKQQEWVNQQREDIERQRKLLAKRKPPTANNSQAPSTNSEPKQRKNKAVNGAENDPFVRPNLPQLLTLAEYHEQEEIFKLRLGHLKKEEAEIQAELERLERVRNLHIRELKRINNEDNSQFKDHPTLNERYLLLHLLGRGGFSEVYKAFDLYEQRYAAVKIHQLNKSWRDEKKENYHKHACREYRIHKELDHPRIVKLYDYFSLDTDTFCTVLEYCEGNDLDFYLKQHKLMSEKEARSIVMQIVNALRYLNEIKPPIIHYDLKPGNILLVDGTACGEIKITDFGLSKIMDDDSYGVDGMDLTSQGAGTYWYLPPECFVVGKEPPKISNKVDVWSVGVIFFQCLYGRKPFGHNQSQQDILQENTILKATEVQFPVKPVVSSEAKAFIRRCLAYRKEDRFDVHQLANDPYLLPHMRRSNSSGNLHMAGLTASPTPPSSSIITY

[4] = target: 1-phosphatidylinositol 3-phosphate 5-kinase (Homo sapiens) (UniProt Q9Y2I7); test: Inhibition of PIP5K3 in human SKCO1 cells at 1 uM after 4 hrs using biotin labeled GGKSGAAFYATEDDRFILK probe by mass-spectrometric analysis relative to control; procedure, shortened: as §1
Chain of 1-phosphatidylinositol 3-phosphate 5-kinase (Homo sapiens) (Q9Y2I7 whole entry): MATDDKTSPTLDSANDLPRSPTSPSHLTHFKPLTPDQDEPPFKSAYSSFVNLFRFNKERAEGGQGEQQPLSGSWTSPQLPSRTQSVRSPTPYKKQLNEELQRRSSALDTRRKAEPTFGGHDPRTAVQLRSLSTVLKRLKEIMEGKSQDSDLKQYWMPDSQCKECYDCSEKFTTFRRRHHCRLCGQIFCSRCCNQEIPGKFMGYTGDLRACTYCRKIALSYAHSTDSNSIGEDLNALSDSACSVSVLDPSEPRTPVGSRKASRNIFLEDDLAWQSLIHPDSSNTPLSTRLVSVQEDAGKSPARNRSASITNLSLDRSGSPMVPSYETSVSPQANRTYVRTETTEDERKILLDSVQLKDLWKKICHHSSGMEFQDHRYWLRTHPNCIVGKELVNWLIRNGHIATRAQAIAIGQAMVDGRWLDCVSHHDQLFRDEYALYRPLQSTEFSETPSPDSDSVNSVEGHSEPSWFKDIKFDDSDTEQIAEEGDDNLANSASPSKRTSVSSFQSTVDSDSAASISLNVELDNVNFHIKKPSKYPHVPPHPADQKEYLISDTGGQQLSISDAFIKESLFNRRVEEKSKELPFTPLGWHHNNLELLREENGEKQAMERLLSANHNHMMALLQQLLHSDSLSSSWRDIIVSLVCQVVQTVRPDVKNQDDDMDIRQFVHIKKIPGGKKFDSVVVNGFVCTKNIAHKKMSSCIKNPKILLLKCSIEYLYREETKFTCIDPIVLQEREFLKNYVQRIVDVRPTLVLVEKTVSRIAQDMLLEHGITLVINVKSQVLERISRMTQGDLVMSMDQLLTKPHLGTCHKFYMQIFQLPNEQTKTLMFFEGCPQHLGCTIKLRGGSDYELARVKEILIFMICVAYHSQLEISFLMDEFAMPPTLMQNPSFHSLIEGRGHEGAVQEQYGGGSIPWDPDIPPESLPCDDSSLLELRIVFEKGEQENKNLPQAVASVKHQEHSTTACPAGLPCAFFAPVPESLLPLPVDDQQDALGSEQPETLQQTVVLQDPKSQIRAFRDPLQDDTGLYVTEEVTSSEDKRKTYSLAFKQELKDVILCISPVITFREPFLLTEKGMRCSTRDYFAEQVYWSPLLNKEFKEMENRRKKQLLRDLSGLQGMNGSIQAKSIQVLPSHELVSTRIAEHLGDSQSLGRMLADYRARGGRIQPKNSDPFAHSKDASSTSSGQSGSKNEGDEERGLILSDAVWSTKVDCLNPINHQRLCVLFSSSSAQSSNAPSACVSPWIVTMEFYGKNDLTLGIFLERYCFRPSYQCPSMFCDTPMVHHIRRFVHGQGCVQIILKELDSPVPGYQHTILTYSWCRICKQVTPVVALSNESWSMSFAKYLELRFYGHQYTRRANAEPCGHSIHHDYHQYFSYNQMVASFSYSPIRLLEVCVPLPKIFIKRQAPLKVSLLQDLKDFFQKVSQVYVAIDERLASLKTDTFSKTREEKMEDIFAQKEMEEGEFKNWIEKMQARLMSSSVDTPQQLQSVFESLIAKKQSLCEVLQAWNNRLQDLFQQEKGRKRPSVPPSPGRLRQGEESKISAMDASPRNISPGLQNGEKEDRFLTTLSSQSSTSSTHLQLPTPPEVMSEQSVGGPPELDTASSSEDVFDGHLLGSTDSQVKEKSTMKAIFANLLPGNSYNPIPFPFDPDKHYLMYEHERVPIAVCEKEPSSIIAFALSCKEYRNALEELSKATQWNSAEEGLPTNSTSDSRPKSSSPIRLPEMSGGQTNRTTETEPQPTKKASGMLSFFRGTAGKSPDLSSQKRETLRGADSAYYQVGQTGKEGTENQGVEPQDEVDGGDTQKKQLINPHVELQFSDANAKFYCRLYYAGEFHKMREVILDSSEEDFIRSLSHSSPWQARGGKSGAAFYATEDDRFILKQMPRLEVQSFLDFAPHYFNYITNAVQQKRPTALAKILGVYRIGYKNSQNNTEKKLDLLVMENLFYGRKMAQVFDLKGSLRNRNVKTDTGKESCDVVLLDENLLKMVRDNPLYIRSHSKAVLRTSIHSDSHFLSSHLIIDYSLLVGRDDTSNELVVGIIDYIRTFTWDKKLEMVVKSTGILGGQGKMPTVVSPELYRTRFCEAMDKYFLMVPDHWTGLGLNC

[5] = target: Glycogen synthase kinase-3 beta (Homo sapiens) (UniProt P49841); test: Inhibition of GSK3B in human SKCO1 cells at 1 uM after 4 hrs using biotin labeled DIKPQNLLLDPDTAVLK probe by mass-spectrometric analysis relative to control
Chain of Glycogen synthase kinase-3 beta (Homo sapiens) (P49841 whole entry, looked up): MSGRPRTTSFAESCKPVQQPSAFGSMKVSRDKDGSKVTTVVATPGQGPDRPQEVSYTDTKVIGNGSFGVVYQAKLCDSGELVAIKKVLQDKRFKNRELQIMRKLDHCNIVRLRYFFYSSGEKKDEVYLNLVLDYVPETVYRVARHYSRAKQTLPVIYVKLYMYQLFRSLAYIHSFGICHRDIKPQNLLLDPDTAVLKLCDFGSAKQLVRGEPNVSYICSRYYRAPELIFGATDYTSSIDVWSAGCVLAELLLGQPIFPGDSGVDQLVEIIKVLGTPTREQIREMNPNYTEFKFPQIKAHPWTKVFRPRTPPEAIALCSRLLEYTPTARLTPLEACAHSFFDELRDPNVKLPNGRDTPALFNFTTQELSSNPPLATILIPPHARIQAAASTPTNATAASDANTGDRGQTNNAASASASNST

[6] = target: Cyclin-dependent kinase 16 (Homo sapiens) (UniProt Q00536); test: Inhibition of PCTAIRE1 in human SKCO1 cells at 1 uM after 4 hrs using biotin labeled DLKPQNLLINER probe by mass-spectrometric analysis relative to control; procedure, shortened: as §1
[7] = target: Phosphatidylinositol 4-kinase beta (Homo sapiens) (UniProt Q9UBF8); test: Inhibition of PI4KB in human SKCO1 cells at 1 uM after 4 hrs using biotin labeled VPHTQAVVLNSKDK probe by mass-spectrometric analysis relative to control; procedure, shortened: as §1
Chain of Phosphatidylinositol 4-kinase beta (Homo sapiens) (Q9UBF8 2-816 limits assumed): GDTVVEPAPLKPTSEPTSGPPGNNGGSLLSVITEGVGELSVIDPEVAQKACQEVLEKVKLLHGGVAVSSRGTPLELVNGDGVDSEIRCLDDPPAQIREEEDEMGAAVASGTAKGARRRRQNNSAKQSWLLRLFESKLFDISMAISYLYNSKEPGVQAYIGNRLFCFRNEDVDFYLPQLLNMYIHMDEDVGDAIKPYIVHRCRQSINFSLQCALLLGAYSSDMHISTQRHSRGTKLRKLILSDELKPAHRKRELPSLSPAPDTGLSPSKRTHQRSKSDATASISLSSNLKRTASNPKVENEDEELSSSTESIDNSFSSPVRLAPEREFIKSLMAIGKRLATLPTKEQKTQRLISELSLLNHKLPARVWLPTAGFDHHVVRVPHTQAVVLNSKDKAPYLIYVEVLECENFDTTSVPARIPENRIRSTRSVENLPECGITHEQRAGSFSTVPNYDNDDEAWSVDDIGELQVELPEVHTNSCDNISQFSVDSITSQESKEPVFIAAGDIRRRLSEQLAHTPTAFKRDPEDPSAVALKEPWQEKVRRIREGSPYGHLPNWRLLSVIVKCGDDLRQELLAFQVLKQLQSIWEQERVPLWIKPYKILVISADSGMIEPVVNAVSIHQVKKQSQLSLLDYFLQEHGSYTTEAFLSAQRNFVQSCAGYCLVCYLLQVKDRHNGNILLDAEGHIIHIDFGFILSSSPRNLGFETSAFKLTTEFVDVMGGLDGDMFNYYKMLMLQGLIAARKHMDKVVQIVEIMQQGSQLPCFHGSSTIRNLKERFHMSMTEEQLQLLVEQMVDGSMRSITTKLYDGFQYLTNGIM

[8] = target: Dual specificity mitogen-activated protein kinase kinase 1 (Homo sapiens) (UniProt Q02750); test: Inhibition of MAP2K1 in human SKCO1 cells at 1 uM after 4 hrs using biotin labeled IMHRDVKPSNILVNSR probe by mass-spectrometric analysis relative to control
Chain of Dual specificity mitogen-activated protein kinase kinase 1 (Homo sapiens) (Q02750 whole entry): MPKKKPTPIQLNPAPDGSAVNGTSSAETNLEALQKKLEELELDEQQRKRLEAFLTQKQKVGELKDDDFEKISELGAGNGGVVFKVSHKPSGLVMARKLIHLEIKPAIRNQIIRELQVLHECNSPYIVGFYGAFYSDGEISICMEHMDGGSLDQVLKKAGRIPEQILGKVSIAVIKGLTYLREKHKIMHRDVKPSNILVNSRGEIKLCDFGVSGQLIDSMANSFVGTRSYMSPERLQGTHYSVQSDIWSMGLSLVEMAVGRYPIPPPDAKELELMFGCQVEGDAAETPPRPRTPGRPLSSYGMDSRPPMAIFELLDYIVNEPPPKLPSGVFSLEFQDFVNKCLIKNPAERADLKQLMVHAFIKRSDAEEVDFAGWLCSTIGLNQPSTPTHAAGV
Procedure, shortened: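 Live SK-CO-1 cells treated 4 h at 1 μM (DMSO control); cells lysed and lysates labeled with lysine-reactive ATP/ADP-biotin probe (KiNativ); probe-labeled kinase peptides quantified by mass spectrometry; inhibition expressed as percent reduction in probe-dependent recovery versus DMSO-treated cells.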

SMILES | inhibition [1] | inhibition [2] | inhibition [3] | inhibition [4] | inhibition [5] | inhibition [6] | inhibition [7] | inhibition [8]
COc1cc(O)c2c(c1)/C=C/C[C@H](O)[C@H](O)C(=O)/C=C\C[C@H](C)OC2=O | 39.4% | 14.5% | 19.3% | 64.9% | 3% | -6.3% | 21.8% | 89.4%
C=CC(=O)Nc1ccccc1Nc1nc(Nc2ccc(N3CCN(C)CC3)cc2)ncc1Cl | 13.1% | 47.6% | 2.3% | 61.5% | -6.6% | -3.2% | 14.7% | 60%
C=CC(=O)Nc1ccccc1Oc1nc(Nc2cnn(CCOC)c2)ncc1Cl | 9.6% | 28.6% | 11.3% | 54.1% | 17% | -5.9% | 27.2% | -7.9%
